Source: ChEMBL document CHEMBL4118104, “Design, Synthesis, and Evaluation of Orally Bioavailable Quinoline-Indole Derivatives as Innovative Multitarget-Directed Ligands: Promotion of Cell Proliferation in the Adult Murine Hippocampus for the Treatment of Alzheimer's Disease” (J Med Chem, 2018)

Experiments:
Mus musculus [1] = test: Toxicity in double APP/PS1 transgenic Alzheimer's disease mouse model assessed as carcinogenicity in subcutaneous layer at 30 mg/kg/day, po for 80 days; assay type: organism-based; conditions: in vivo, 1920 h
Procedure, shortened: (§1)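 APP/PS1 double-transgenic mice, six months old, dosed by intragastric infusion at 30 mg/kg/day in 0.5% CMC-Na for 80 consecutive days (n = 10). Vehicle mice and wild-type C57BL/6 mice received blank 0.5% CMC-Na. Body weight tracked daily; diarrhoea, emesis-like behaviour and mortality monitored. At sacrifice, brain, subcutaneous layer, stomach, intestines, heart, lung, liver, spleen, kidneys and other organs examined for expansion or carcinogenicity.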

[2] = Initial plasma concentration in Sprague-Dawley rat at 5 mg/kg, iv administered as single dose by LC-MS/MS analysis; assay type: ADME, organism-based
Mus musculus [3] = test: Toxicity in C57BL/6 mouse assessed as abnormal behavior at 677 to 2000 mg/kg, ig measured continuously during first 4 hrs, intermittently for following 24 hrs and occasionally thereafter for 14 consecutive days; assay type: organism-based; conditions: in vivo, po
Procedure, shortened: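 Adult C57BL/6 mice, 12 weeks old, given single intragastric doses of 0, 677, 1333 or 2000 mg/kg (n = 6 per dose, 3 male and 3 female). Abnormal behaviour and deaths observed continuously for the first 4 h, intermittently over the next 24 h, then occasionally for 14 days to catch delayed effects.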

Mus musculus [4] = test: Toxicity in C57BL/6 mouse assessed as macroscopic abnormalities of kidney at 677 to 2000 mg/kg, ig after 14 consecutive days; assay type: organism-based; conditions: in vivo, po
Mus musculus [5] = test: Toxicity in double APP/PS1 transgenic Alzheimer's disease mouse model assessed as increase in mortality at 30 mg/kg/day, po for 80 days; assay type: organism-based; conditions: in vivo, 1920 h; procedure, shortened: as §1
Mus musculus [6] = test: Toxicity in C57BL/6 mouse assessed as histological abnormalities of liver at 2000 mg/kg, ig after 14 consecutive days by hematoxylin/eosin dye-based microscopic analysis; assay type: organism-based; conditions: in vivo, po, 336 h
Procedure, shortened: (§2)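 Adult C57BL/6 mice, 12 weeks old, single intragastric doses of 0, 677, 1333 or 2000 mg/kg (n = 6 per dose, 3 male/3 female); behaviour and mortality observed over 14 days; liver, heart, lung and brain examined by HE staining at 2000 mg/kg.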

Mus musculus [7] = test: Toxicity in C57BL/6 mouse assessed as macroscopic abnormalities of lung at 677 to 2000 mg/kg, ig after 14 consecutive days; assay type: organism-based; conditions: in vivo, po, 336 h
Mus musculus [8] = test: Toxicity in double APP/PS1 transgenic Alzheimer's disease mouse model assessed as carcinogenicity in kidneys at 30 mg/kg/day, po for 80 days; assay type: organism-based; conditions: in vivo, 1920 h; procedure, shortened: as §1
[9] = Drug uptake in Sprague-Dawley rat plasma at 30 mg/kg, po after 1 hr by LC-MS/MS analysis; assay type: ADME, organism-based
Procedure, shortened: (§3)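 SD rats, single oral gavage 30 mg/kg, n = 3; plasma and brain drug levels taken 1 h after dosing, measured by LC-MS/MS.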

Mus musculus [10] = test: Toxicity in double APP/PS1 transgenic Alzheimer's disease mouse model assessed as effect on body weight at 30 mg/kg/day, po for 80 days; assay type: organism-based; conditions: in vivo, 1920 h; procedure, shortened: as §1
Mus musculus [11] = test: Induction of cell proliferation in C57BL/6 mouse hippocampal neurons in CA2 region assessed as BrdU-incorporation at 0.5 uL/hr, icv for 7 days by immunohistochemical analysis (reference value: 2.4%); assay type: functional
Mus musculus [12] = test: Cognition enhancement activity in double APP/PS1 transgenic Alzheimer's disease mouse model assessed as time spent in virtual platform at 30 mg/kg/day, po for 80 days by Morris water maze test (reference value: 1.9 +/- 0.2 sec); assay type: functional
Procedure, shortened: (§4)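 APP/PS1 mice, six months old, gavaged 30 mg/kg/day in 0.5% CMC-Na for 80 days. Probe trial was a single 90 s free swim with the platform absent; effective region is twice the platform diameter. n = 10, mean ± SD, two-way ANOVA.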

Mus musculus [13] = test: Induction of cell proliferation in C57BL/6 mouse hippocampal neurons in CA3 region assessed as BrdU-incorporation at 30 mg/kg, po administered via gavage for 7 days by immunohistochemical analysis (reference value: 1.5%); assay type: functional
Procedure, shortened: (§5)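 C57BL/6 mice, 12 weeks old, n = 6, individually housed beforehand without wheels. Compound gavaged 30 mg/kg/day for 7 days with daily IP BrdU 50 mg/kg; BrdU+ cells counted by immunohistochemistry per hippocampal volume; two-way ANOVA.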

Mus musculus [14] = test: Cognition enhancement activity in double APP/PS1 transgenic Alzheimer's disease mouse model assessed as time spent in correct quadrant at 30 mg/kg/day, po for 80 days by Morris water maze test (reference value: 20.6 +/- 4.4 sec); assay type: functional; procedure, shortened: as §4
Mus musculus [15] = test: Toxicity in double APP/PS1 transgenic Alzheimer's disease mouse model assessed as brain expansion at 30 mg/kg/day, po for 80 days; assay type: organism-based; conditions: in vivo, 1920 h; procedure, shortened: as §1
[16] = Half life in Sprague-Dawley rat at 30 mg/kg, po by LC-MS/MS analysis; assay type: ADME, organism-based; conditions: in vivo
Mus musculus [17] = test: Toxicity in C57BL/6 mouse assessed as histological abnormalities of heart at 2000 mg/kg, ig after 14 consecutive days by hematoxylin/eosin dye-based microscopic analysis; assay type: organism-based; conditions: in vivo, po; procedure, shortened: as §2
[18] = AUC (0 to infinity) in Sprague-Dawley rat at 5 mg/kg, iv administered as single dose by LC-MS/MS analysis; assay type: ADME, organism-based; parameters: dose 5 mg/kg, time infinity, route intravenous; conditions: in vivo
Procedure, shortened: (§6)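 SD rats given 5 mg/kg intravenously, n = 3; pharmacokinetic parameters derived from plasma concentrations.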

[19] = Drug uptake in Sprague-Dawley rat brain at 30 mg/kg, po after 1 hr by LC-MS/MS analysis; assay type: ADME, organism-based; conditions: read-out: Drug uptake; procedure, shortened: as §3
[20] = Apparent volume of distribution in Sprague-Dawley rat at 5 mg/kg, iv administered as single dose by LC-MS/MS analysis; assay type: ADME, organism-based; conditions: in vivo, read-out: Vz; procedure, shortened: as §6
Mus musculus [21] = test: Toxicity in C57BL/6 mouse assessed as effect on food intake at 677 to 2000 mg/kg, ig measured continuously during first 4 hrs, intermittently for following 24 hrs and occasionally thereafter for 14 consecutive days; assay type: organism-based; conditions: in vivo, po
Mus musculus [22] = test: Toxicity in C57BL/6 mouse assessed as macroscopic abnormalities of liver at 677 to 2000 mg/kg, ig after 14 consecutive days; assay type: organism-based; conditions: in vivo, po
Mus musculus [23] = test: Toxicity in C57BL/6 mouse assessed as macroscopic abnormalities of intestine at 677 to 2000 mg/kg, ig after 14 consecutive days; assay type: organism-based; conditions: in vivo, po
Mus musculus [24] = test: Toxicity in double APP/PS1 transgenic Alzheimer's disease mouse model assessed as swimming speed at 30 mg/kg/day, po for 80 days by Morris water maze test (reference value: 17.8 +/- 2.5 cm/sec); assay type: organism-based; conditions: in vivo, 1920 h
[25] = AUC (0 to infinity) in Sprague-Dawley rat at 30 mg/kg, po by LC-MS/MS analysis; assay type: ADME, organism-based; parameters: dose 30 mg/kg, time infinity, route oral; conditions: in vivo
Mus musculus [26] = test: Toxicity in C57BL/6 mouse assessed as macroscopic abnormalities of spleen at 677 to 2000 mg/kg, ig after 14 consecutive days; assay type: organism-based; conditions: in vivo, po
Mus musculus [27] = test: Induction of cell proliferation in C57BL/6 mouse hippocampal neurons in CA2 region assessed as BrdU-incorporation at 30 mg/kg, po administered via gavage for 7 days by immunohistochemical analysis (reference value: 2.4%); assay type: functional; procedure, shortened: as §5
Mus musculus [28] = test: Toxicity in C57BL/6 mouse assessed as macroscopic abnormalities of heart at 677 to 2000 mg/kg, ig after 14 consecutive days; assay type: organism-based; conditions: in vivo, po

Structure (SMILES)	Activity (Mus musculus [1])	Activity (Mus musculus [3])	Activity (Mus musculus [4])	Activity (Mus musculus [5])	Activity (Mus musculus [6])	Activity (Mus musculus [7])	Activity (Mus musculus [8])	Activity (Mus musculus [10])	Activity (Mus musculus [11])	Time (Mus musculus [12])	Activity (Mus musculus [13])	Time (Mus musculus [14])	Activity (Mus musculus [15])	Activity (Mus musculus [17])	Activity (Mus musculus [21])	Activity (Mus musculus [22])	Activity (Mus musculus [23])	Activity (Mus musculus [24])	Activity (Mus musculus [26])	Activity (Mus musculus [27])	further results
Cl.Oc1ccc2[nH]c(-c3ccc4c(Cl)cc(Cl)c(O)c4n3)cc2c1	Non-Toxic	Non-Toxic	Non-Toxic	Non-Toxic	Non-Toxic	Non-Toxic	Non-Toxic	Non-Toxic	39.6%	3.2 s	23.9%	27.4 s	Non-Toxic	Non-Toxic	Non-Toxic	Non-Toxic	Non-Toxic	18.9 cm/s	Non-Toxic	24.3%	C0 [2]: 4930 ng/mL; concentration at 1 h [9]: 902 ng/g; half-life [16]: 3.58 h; AUC(0-inf) [18]: 2120 ng·h/mL; concentration at 1 h [19]: 579 ng/g; Vd [20]: 2.49 L/kg; AUC(0-inf) [25]: 1790 ng·h/mL; Activity (Mus musculus [28]): Non-Toxic
Cl.Oc1c(Cl)cc(Cl)c2ccc(-c3cc4cc5c(cc4[nH]3)OCO5)nc12	Non-Toxic	Non-Toxic	Non-Toxic	Non-Toxic	Non-Toxic	Non-Toxic	Non-Toxic	Non-Toxic	38%	2.6 s	17.1%	24 s	Non-Toxic	Non-Toxic	Non-Toxic	Non-Toxic	Non-Toxic	19 cm/s	Non-Toxic	16.3%	Activity (Mus musculus [28]): Non-Toxic
